Many of the other results were omitted from the sample, so hits are more common in it than they were.
UPR CHOP act: activators of apoptotic arm of unfolded protein response (CHOP) | activation, % at 10 µM | CHO-CHOP luciferase reporter, UPR activation, luminescence; percent of tunicamycin response over DMSO baseline | 330,000 tested, 0.34% active;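 active = at 10 µM dose, activation of 40% or more, normalized to positive control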
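System: CHO CHOP reporter cells. Amount: 500 cells per well. Buffer or medium: F12 medium, 10% FBS. Compound dosing: one dose, 10 µM in 0.5% DMSO. Incubation: 6 h compound exposure at 37 °C after overnight seeding. Technique: Steady-Glo luciferase luminescence. Benchmarks: tunicamycin and DMSO controls.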
CHOP inh: CHOP inhibition in unfolded protein response; CHO-K1 CHOP-promoter luciferase, tunicamycin-induced, 15-18 h; 220,000 tested, 3.8% active; inhibition, % at 10 µM;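 active = compounds that reduced the stress-induced luciferase reporter signal by more than about 70% of percent inhibition, limit read from the data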
Jurkat NFkB inh: lowers PMA/ionomycin-induced NF-kB signal in Jurkat cells; PMA/ionomycin-induced NF-kB luciferase reporter, luminescence; inhibition, % at 4 µM; 330,000 tested, 0.53% active; AID 435003; in the data active = inhibition above about 50%
XBP1 UPR activ: activators of adaptive arm of unfolded protein response (XBP1); CHO-XBP1 luciferase reporter, IRE1-XBP1 UPR activation, luminescence; percent of tunicamycin response, DMSO as zero; activation, % at 20 µM; 330,000 tested, 0.33% active; AID 463104;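 active = versus positive control, 20 µM dose yields 30% or more activation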
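Material: CHO cell line with stable XBP1 luciferase reporter; schedule: 16-18 h cell attachment at 37 °C, then 6 h compound exposure; signal: glow luminescence from Steady-Glo reagent; medium: serum-containing F12 medium, 10% FBS; benchmarks: tunicamycin 10 µg/mL and vehicle-only wells; read-out: percent activation relative to tunicamycin reference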
697 NFkB inh: inhibitors of the PMA/ionomycin-induced NF-kB reporter in 697 B cells | 697 B-cell NF-kB luciferase reporter, 16 h | inhibition, % at 4 µM | 330,000 tested, 0.33% active | AID 435022; in the data active = inhibition above about 35%
697 NFkB conf: inhibitors of the PMA/ionomycin-induced NF-kB reporter in 697 B cells, retest; shares compounds with 697 NFkB inh; 697 B-cell NF-kB luciferase, 16 h; inhibition, % at 4 µM; 2,000 tested, 35% active; in the data active = inhibition mostly above about 28%, no sharp cut-off; inactive = mostly below about 22%
Hits are given with their value.

What do the screens show for `O=C1CC2c3ccccc3C1C1C(=O)N(CCc3ccccc3)C(=O)C21` (configuration not stated)?
UPR CHOP act: inactive; CHOP inh: inactive; Jurkat NFkB inh: inactive; XBP1 UPR activ: inactive; 697 NFkB inh: inactive

How did CCOCCCNc1nc2c(C)cccn2c(=O)c1/C=C1\SC(=S)N(C(C)CC)C1=O (configuration not stated) do in these assays?
UPR CHOP act: inactive; CHOP inh: inactive; Jurkat NFkB inh: inactive; XBP1 UPR activ: inactive; 697 NFkB inh: 37; 697 NFkB conf: 32

How did CCN1CCN(C(=O)CSc2cc(=O)n(CC)c3ccccc23)CC1 do in these assays?
UPR CHOP act: inactive; CHOP inh: inactive; Jurkat NFkB inh: inactive; XBP1 UPR activ: inactive; 697 NFkB inh: 38.8; 697 NFkB conf: 53.7

Results for Cc1ccc(N=Nc2cc(C)ccc2N)cc1 ?
UPR CHOP act: inactive; CHOP inh: inactive; Jurkat NFkB inh: inactive; XBP1 UPR activ: inactive; 697 NFkB inh: inactive; 697 NFkB conf: inactive

How did NC1=NC(=O)/C(=C/c2cccs2)S1 do in these assays?
UPR CHOP act: inactive; CHOP inh: inactive; Jurkat NFkB inh: inactive; XBP1 UPR activ: inactive; 697 NFkB inh: inactive

What do the screens show for `CCOC(=O)C1CCN(C(=O)CCc2c(C)nc3cc(-c4ccccc4)nn3c2C)CC1`?
UPR CHOP act: inactive; CHOP inh: inactive; Jurkat NFkB inh: inactive; XBP1 UPR activ: inactive; 697 NFkB inh: inactive

How did Cc1ccc(-c2csc3ncnc(SCC(=O)NCC4CCCO4)c23)cc1 (configuration not stated) do in these assays?
UPR CHOP act: inactive; Jurkat NFkB inh: inactive; XBP1 UPR activ: inactive; 697 NFkB inh: inactive

How did CC(=O)Nc1ccc(S(=O)(=O)Oc2ccc3c(c2)C(C)=CC(C)(C)N3)cc1 do in these assays?
UPR CHOP act: inactive; CHOP inh: inactive; Jurkat NFkB inh: inactive; XBP1 UPR activ: inactive; 697 NFkB inh: inactive; 697 NFkB conf: inactive

Results for O=C(CN1C(=O)c2ccccc2S1(=O)=O)c1ccccc1Cl ?
UPR CHOP act: inactive; Jurkat NFkB inh: inactive; XBP1 UPR activ: inactive; 697 NFkB inh: 54.4; 697 NFkB conf: 36.7

What do the screens show for `CC1CCc2c(sc3nc(C(C)(C)C)nc(N4CCN(C(=O)CCl)CC4)c23)C1` (configuration not stated)?
UPR CHOP act: inactive; Jurkat NFkB inh: inactive; XBP1 UPR activ: inactive; 697 NFkB inh: 40.3; 697 NFkB conf: 27.2

What do the screens show for `CCOc1ccc(C(C)=O)cc1Cn1nc(C(=O)O)c2ccccc2c1=O`?
UPR CHOP act: inactive; CHOP inh: inactive; Jurkat NFkB inh: inactive; XBP1 UPR activ: inactive; 697 NFkB inh: 35; 697 NFkB conf: inactive

What do the screens show for `NC(=O)c1nsc(C(=O)N(c2ccccc2F)C(C(=O)NCc2ccccc2)c2ccc(O)cc2)c1N` (configuration not stated)?
UPR CHOP act: inactive; Jurkat NFkB inh: inactive; XBP1 UPR activ: inactive; 697 NFkB inh: 35.4; 697 NFkB conf: inactive

What do the screens show for `Cc1ccc(/C=C2\SC(=S)N(CCCC(=O)Nc3cc(C)on3)C2=O)cc1`?
UPR CHOP act: inactive; Jurkat NFkB inh: inactive; XBP1 UPR activ: inactive; 697 NFkB inh: 53; 697 NFkB conf: 59

How did COc1ccccc1NC(=O)CN1CCN(CC(=O)Nc2ccc(Cl)c(C(F)(F)F)c2)CC1 do in these assays?
CHOP inh: inactive

How did C=CCn1c(C)cc(C(=O)CSc2nc3ccccc3[nH]2)c1C do in these assays?
UPR CHOP act: inactive; CHOP inh: inactive; Jurkat NFkB inh: inactive; XBP1 UPR activ: inactive; 697 NFkB inh: inactive; 697 NFkB conf: inactive

What do the screens show for `O=C(Nc1ccc2c(c1)oc1ccccc12)c1ccc2c(c1)OCO2`?
UPR CHOP act: inactive; CHOP inh: inactive; Jurkat NFkB inh: inactive; XBP1 UPR activ: inactive; 697 NFkB inh: inactive

How did CC(C)C(=O)Nc1ccc(N2CCN(c3ccc(F)cc3)CC2)cc1 do in these assays?
UPR CHOP act: inactive; CHOP inh: inactive; Jurkat NFkB inh: inactive; XBP1 UPR activ: inactive; 697 NFkB inh: inactive

How did COc1cc2c(cc1NC(=O)CSCC(=O)O)oc1ccccc12 do in these assays?
UPR CHOP act: inactive; CHOP inh: inactive; Jurkat NFkB inh: inactive; XBP1 UPR activ: inactive; 697 NFkB inh: 35.7; 697 NFkB conf: inactive

Results for Cc1ccc(S(=O)(=O)NCCC(=O)OCC(=O)NCCc2ccccc2)cc1C ?
UPR CHOP act: inactive; Jurkat NFkB inh: inactive; XBP1 UPR activ: inactive; 697 NFkB inh: inactive

How did COc1ccc(-c2csc3nc(-c4cccnc4)nc(N4CCC(C(N)=O)CC4)c23)cc1OC do in these assays?
UPR CHOP act: inactive; CHOP inh: inactive; Jurkat NFkB inh: inactive; XBP1 UPR activ: inactive; 697 NFkB inh: 39; 697 NFkB conf: 26

How did COc1ccc(CC(=O)NNC(=O)COc2ccc(C)cc2)cc1S(=O)(=O)N1CCOCC1 do in these assays?
UPR CHOP act: inactive; Jurkat NFkB inh: inactive; XBP1 UPR activ: inactive; 697 NFkB inh: inactive

How did COc1ccc(/C=C/C(=O)OC(C)CN2CCCCC2)cc1 (configuration not stated) do in these assays?
UPR CHOP act: inactive; Jurkat NFkB inh: inactive; XBP1 UPR activ: inactive; 697 NFkB inh: inactive

What do the screens show for `CCCCCn1c(N)c(-c2nc3ccccc3o2)c2c([N+](=O)[O-])nn(C)c(=O)c21`?
CHOP inh: inactive

Results for CCOC(=O)C1=C(O)/C(=C/c2ccc(OCC(=O)O)c(OCC)c2)SC1=Nc1ccc(OC)cc1 ?
UPR CHOP act: inactive; CHOP inh: inactive; Jurkat NFkB inh: inactive; XBP1 UPR activ: inactive; 697 NFkB inh: inactive

What do the screens show for `CCOc1ccc(Nc2ncnc3c2cnn3Cc2ccccc2)cc1`?
UPR CHOP act: inactive; CHOP inh: inactive; Jurkat NFkB inh: inactive; XBP1 UPR activ: inactive; 697 NFkB inh: inactive

Results for c1ccc2nc(-c3ccc(N4CCOCC4)cc3)ccc2c1 ?
UPR CHOP act: inactive; CHOP inh: 90; Jurkat NFkB inh: inactive; XBP1 UPR activ: inactive; 697 NFkB inh: inactive; 697 NFkB conf: inactive

How did Cc1ccc(-n2nc3ccc(NC(=O)c4ccco4)cc3n2)cc1 do in these assays?
UPR CHOP act: inactive; CHOP inh: inactive; Jurkat NFkB inh: inactive; XBP1 UPR activ: inactive; 697 NFkB inh: inactive

How did O=C(Nc1ccc(N2CCCC2)cc1)c1cccc(Cl)c1 do in these assays?
UPR CHOP act: inactive; Jurkat NFkB inh: inactive; XBP1 UPR activ: inactive; 697 NFkB inh: inactive; 697 NFkB conf: inactive

What do the screens show for `Cc1ccc(/C=C2\SC(=S)N(CCCC(=O)Nc3cccnc3)C2=O)cc1`?
UPR CHOP act: inactive; Jurkat NFkB inh: inactive; XBP1 UPR activ: inactive; 697 NFkB inh: 90; 697 NFkB conf: 99

Results for O=C(c1cnn(-c2cccc(F)c2)c1)c1ccccc1O ?
UPR CHOP act: inactive; Jurkat NFkB inh: inactive; XBP1 UPR activ: inactive; 697 NFkB inh: inactive
